The target of one series is Acetylcholinesterase (Electrophorus electricus, UniProt O42275). The series can be described thus: Inhibition of Electrophorus electricus AChE using acetylthiocholine iodide as substrate after 20 mins measured for 1 min interval for 30 mins by Ellman's method.
For a further series, the target named is Cholinesterase (Equus caballus, UniProt P81908). The series can be described thus: Inhibition of equine serum BChE using butyrylthiocholine iodide as substrate after 20 mins measured for 1 min interval for 30 mins by Ellman's method.
Sequence of Cholinesterase (P81908 whole entry): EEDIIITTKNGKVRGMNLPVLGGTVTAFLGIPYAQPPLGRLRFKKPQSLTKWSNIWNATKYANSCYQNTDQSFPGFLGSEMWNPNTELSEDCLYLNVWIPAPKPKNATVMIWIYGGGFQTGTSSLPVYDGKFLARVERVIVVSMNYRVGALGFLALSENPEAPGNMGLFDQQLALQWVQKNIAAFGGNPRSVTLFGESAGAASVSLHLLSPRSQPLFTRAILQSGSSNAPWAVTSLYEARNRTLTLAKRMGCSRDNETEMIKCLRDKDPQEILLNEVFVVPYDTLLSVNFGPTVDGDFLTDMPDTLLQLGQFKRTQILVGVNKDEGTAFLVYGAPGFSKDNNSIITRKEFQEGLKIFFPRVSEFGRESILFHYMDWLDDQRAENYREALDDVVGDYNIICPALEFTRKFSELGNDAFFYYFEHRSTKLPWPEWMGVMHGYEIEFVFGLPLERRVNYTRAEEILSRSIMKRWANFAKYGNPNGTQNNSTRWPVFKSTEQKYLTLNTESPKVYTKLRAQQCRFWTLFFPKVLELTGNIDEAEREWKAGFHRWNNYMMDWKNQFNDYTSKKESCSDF
A short description of series [1]: Selectivity ratio of Ki for Electrophorus electricus AChE to Ki for equine serum BChE. The essentials: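 Ki from Ellman kinetics at pH 8.0 and 30 °C after 20 min enzyme–inhibitor–DTNB preincubation. Inhibitor at several concentrations plus a water blank; ATChI or BTChI at 0.9375, 0.625, 0.325 and 0.1875 mM. A415 read every 1 min for 30 min, in triplicate. Ki from Lineweaver-Burk, Dixon and Cornish-Bowden plots; F = Ki(AChE)/Ki(BChE).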

Series [2] is described as follows: Solubility of the compound. In kind it is physicochemical.

Our source for the Ki, Ratio Ki and solubility values is ChEMBL document CHEMBL3286281, “Amino derivatives of glycyrrhetinic acid as potential inhibitors of cholinesterases” (Bioorg Med Chem, 2014).

Sequence of Acetylcholinesterase (O42275 whole entry): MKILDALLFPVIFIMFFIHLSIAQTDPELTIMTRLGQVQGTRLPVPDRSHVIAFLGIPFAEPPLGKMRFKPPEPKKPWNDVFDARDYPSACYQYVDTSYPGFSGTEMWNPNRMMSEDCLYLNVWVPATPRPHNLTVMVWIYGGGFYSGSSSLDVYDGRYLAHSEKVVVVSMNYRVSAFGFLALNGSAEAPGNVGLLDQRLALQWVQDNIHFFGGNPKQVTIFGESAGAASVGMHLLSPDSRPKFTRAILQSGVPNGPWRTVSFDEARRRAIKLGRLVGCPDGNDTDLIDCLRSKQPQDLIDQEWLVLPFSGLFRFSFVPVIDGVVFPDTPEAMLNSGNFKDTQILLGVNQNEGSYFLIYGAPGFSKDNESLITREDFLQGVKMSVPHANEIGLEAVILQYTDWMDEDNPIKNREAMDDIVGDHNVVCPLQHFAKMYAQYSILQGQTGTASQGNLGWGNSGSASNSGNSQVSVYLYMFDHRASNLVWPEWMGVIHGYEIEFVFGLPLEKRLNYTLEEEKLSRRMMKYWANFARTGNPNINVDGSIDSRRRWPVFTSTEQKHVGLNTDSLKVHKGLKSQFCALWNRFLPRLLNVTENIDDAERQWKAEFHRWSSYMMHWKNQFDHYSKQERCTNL

As for `CCOC(=O)[C@@]1(C)CC[C@]2(C)CC[C@]3(C)C(=CC(=O)[C@@H]4[C@@]5(C)CC[C@H](OC(=O)[C@H](Cc6ccccc6)NC(=O)OC(C)(C)C)C(C)(C)[C@@H]5CC[C@]43C)[C@@H]2C1`, the Ki on Acetylcholinesterase and on Cholinesterase was greater than 2 µM throughout.
For the molecule `COC(=O)[C@@]1(C)CC[C@]2(C)CC[C@]3(C)C(=CC(=O)[C@@H]4[C@@]5(C)CC[C@H](OC(=O)[C@@H](N)CC(=O)OCc6ccccc6)C(C)(C)[C@@H]5CC[C@]43C)[C@@H]2C1`, the results for the inhibition constant (Ki) at Acetylcholinesterase and at Cholinesterase were 28.1 µM and greater than 100 µM, respectively. The Ratio Ki in series [1] was less than 0.28.
`CC1(C)[C@@H](OC(=O)CN)CC[C@]2(C)[C@H]3C(=O)C=C4[C@@H]5C[C@@](C)(C(=O)O)CC[C@]5(C)CC[C@@]4(C)[C@]3(C)CC[C@@H]12`: the Ki at Acetylcholinesterase and on Cholinesterase was greater than 100 µM in each case.
For the molecule `COC(=O)[C@@]1(C)CC[C@]2(C)CC[C@]3(C)C(=CC(=O)[C@@H]4[C@@]5(C)CC[C@H](OC(=O)[C@@H](N)Cc6ccccc6)C(C)(C)[C@@H]5CC[C@]43C)[C@@H]2C1`, the Ki at Acetylcholinesterase is 20.7 µM; at Cholinesterase it was greater than 100 µM. Besides, in series [1], the Ratio Ki was less than 0.21.
Taken in the same sequence, the figures for `COC(=O)[C@@]1(C)CC[C@]2(C)CC[C@]3(C)C(=CC(=O)[C@@H]4[C@@]5(C)CC[C@H](OC(=O)[C@@H](N)CCCCN)C(C)(C)[C@@H]5CC[C@]43C)[C@@H]2C1` were 20 µM, greater than 100 µM and less than 0.2.
Take `CC1(C)[C@@H](O)CC[C@]2(C)[C@H]3C(=O)C=C4[C@@H]5C[C@@](C)(C(=O)NCCN)CC[C@]5(C)CC[C@@]4(C)[C@]3(C)CC[C@@H]12`: the Ki on Acetylcholinesterase and on Cholinesterase was greater than 100 µM in each case.
With `CC1(C)[C@@H](O)CC[C@]2(C)[C@H]3C(=O)C=C4[C@@H]5C[C@@](C)(C(=O)NCCCCCN)CC[C@]5(C)CC[C@@]4(C)[C@]3(C)CC[C@@H]12`, the inhibitory constant (Ki) on Acetylcholinesterase and on Cholinesterase was greater than 100 µM in each case.
For `CNCC(=O)O[C@H]1CC[C@]2(C)[C@H]3C(=O)C=C4[C@@H]5C[C@@](C)(C(=O)OC)CC[C@]5(C)CC[C@@]4(C)[C@]3(C)CC[C@H]2C1(C)C`, the Ki on Acetylcholinesterase is 20.4 µM; at Cholinesterase, greater than 100 µM. In addition, the Ratio Ki in series [1] was less than 0.21.
For `CC(C)(C)OC(=O)NCCCNC(=O)[C@@]1(C)CC[C@]2(C)CC[C@]3(C)C(=CC(=O)[C@@H]4[C@@]5(C)CC[C@H](O)C(C)(C)[C@@H]5CC[C@]43C)[C@@H]2C1`, the Ki on Acetylcholinesterase and on Cholinesterase was greater than 10 µM throughout.
Take `CC[C@H](C)[C@H](N)C(=O)O[C@H]1CC[C@]2(C)[C@H]3C(=O)C=C4[C@@H]5C[C@@](C)(C(=O)OC)CC[C@]5(C)CC[C@@]4(C)[C@]3(C)CC[C@H]2C1(C)C`: the solubility entry in series [2] was “Insoluble”.
On to `COC(=O)[C@@]1(C)CC[C@]2(C)CC[C@]3(C)C(=CC(=O)[C@@H]4[C@@]5(C)CC[C@H](OC(=O)[C@@H](N)CCCN)C(C)(C)[C@@H]5CC[C@]43C)[C@@H]2C1`, for which the solubility result in series [2] is given as “Insoluble”.
In the case of `COC(=O)[C@@]1(C)CC[C@]2(C)CC[C@]3(C)C(=CC(=O)[C@@H]4[C@@]5(C)CC[C@H](OC(=O)[C@@H](N)CC(=O)O)C(C)(C)[C@@H]5CC[C@]43C)[C@@H]2C1`, the Ki was 16.2 µM at Acetylcholinesterase and greater than 100 µM on Cholinesterase. For the same molecule, the Ratio Ki in series [1] is less than 0.16.
As to `CC1(C)[C@@H](O)CC[C@]2(C)[C@H]3C(=O)C=C4[C@@H]5C[C@@](C)(C(=O)O)CC[C@]5(C)CC[C@@]4(C)[C@]3(C)CC[C@@H]12` [ENOXOLONE], the Ki at Acetylcholinesterase and at Cholinesterase was greater than 100 µM in each case.
For the molecule `COC(=O)C[C@H](N)C(=O)O[C@H]1CC[C@]2(C)[C@H]3C(=O)C=C4[C@@H]5C[C@@](C)(C(=O)OC)CC[C@]5(C)CC[C@@]4(C)[C@]3(C)CC[C@H]2C1(C)C`, in series [2], the solubility entry was “Insoluble”.
Take `COC(=O)[C@@]1(C)CC[C@]2(C)CC[C@]3(C)C(=CC(=O)[C@@H]4[C@@]5(C)CC[C@H](OC(=O)[C@H](C)N)C(C)(C)[C@@H]5CC[C@]43C)[C@@H]2C1` [listing 1 of 3 here]: in series [1], the Ratio Ki is less than 0.21.
Consider `COC(=O)CC[C@H](N)C(=O)O[C@H]1CC[C@]2(C)[C@H]3C(=O)C=C4[C@@H]5C[C@@](C)(C(=O)OC)CC[C@]5(C)CC[C@@]4(C)[C@]3(C)CC[C@H]2C1(C)C`, for which the solubility entry in series [2] is listed as “Insoluble”.
Regarding `CC1(C)[C@@H](O)CC[C@]2(C)[C@H]3C(=O)C=C4[C@@H]5C[C@@](C)(C(=O)NCCCCN)CC[C@]5(C)CC[C@@]4(C)[C@]3(C)CC[C@@H]12`, the results for the Ki at Acetylcholinesterase and on Cholinesterase were 41.8 µM and 74.3 µM, respectively. Further, the Ratio Ki in series [1] is 0.56.
In the case of `COC(=O)[C@@]1(C)CC[C@]2(C)CC[C@]3(C)C(=CC(=O)[C@@H]4[C@@]5(C)CC[C@H](OC(=O)[C@H](C)N)C(C)(C)[C@@H]5CC[C@]43C)[C@@H]2C1` [listing 2 of 3 here], the Ki at Acetylcholinesterase is 20.8 µM; at Cholinesterase it was greater than 100 µM.
As for `CC1(C)[C@@H](O)CC[C@]2(C)[C@H]3C(=O)C=C4[C@@H]5C[C@@](C)(C(=O)O/C(=N\C6CCCCC6)NC6CCCCC6)CC[C@]5(C)CC[C@@]4(C)[C@]3(C)CC[C@@H]12`, the Ki on Acetylcholinesterase and on Cholinesterase was greater than 10 µM each time.
Take `CC1(C)[C@@H](O)CC[C@]2(C)[C@H]3C(=O)C=C4[C@@H]5C[C@@](C)(C(=O)OCCBr)CC[C@]5(C)CC[C@@]4(C)[C@]3(C)CC[C@@H]12`: the Ki on Acetylcholinesterase is 23.8 µM; on Cholinesterase it was greater than 100 µM. In addition, the Ratio Ki in series [1] was less than 0.24.
Consider `COC(=O)[C@@]1(C)CC[C@]2(C)CC[C@]3(C)C(=CC(=O)[C@@H]4[C@@]5(C)CC[C@H](OC(=O)[C@@H](N)C(C)C)C(C)(C)[C@@H]5CC[C@]43C)[C@@H]2C1`, for which the solubility entry in series [2] is on record as “Insoluble”.
For `COC(=O)[C@@]1(C)CC[C@]2(C)CC[C@]3(C)C(=CC(=O)[C@@H]4[C@@]5(C)CC[C@H](OC(=O)CN)C(C)(C)[C@@H]5CC[C@]43C)[C@@H]2C1`, the Ki is 19.8 µM at Acetylcholinesterase and greater than 100 µM at Cholinesterase. Besides, the Ratio Ki in series [1] is less than 0.2.
Regarding `COC(=O)[C@@]1(C)CC[C@]2(C)CC[C@]3(C)C(=CC(=O)[C@@H]4[C@@]5(C)CC[C@H](OC(=O)[C@@H](N)CSCc6ccccc6)C(C)(C)[C@@H]5CC[C@]43C)[C@@H]2C1`, the inhibitory constant (Ki) is 40.6 µM on Acetylcholinesterase and greater than 100 µM on Cholinesterase. Also, the Ratio Ki in series [1] is less than 0.41.
The matching figures for `CCOC(=O)[C@@]1(C)CC[C@]2(C)CC[C@]3(C)C(=CC(=O)[C@@H]4[C@@]5(C)CC[C@H](OC(=O)[C@@H](N)Cc6ccccc6)C(C)(C)[C@@H]5CC[C@]43C)[C@@H]2C1`: 13.7 µM, greater than 100 µM and less than 0.14.
As for `C[C@H](N)C(=O)O[C@H]1CC[C@]2(C)[C@H]3C(=O)C=C4[C@@H]5C[C@@](C)(C(=O)O)CC[C@]5(C)CC[C@@]4(C)[C@]3(C)CC[C@H]2C1(C)C`, the Ki is 24 µM on Acetylcholinesterase and greater than 100 µM on Cholinesterase. For the same molecule, in series [1], the Ratio Ki was less than 0.24.
Regarding `COC(=O)[C@@]1(C)CC[C@]2(C)CC[C@]3(C)C(=CC(=O)[C@@H]4[C@@]5(C)CC[C@H](OC(=O)[C@H](C)N)C(C)(C)[C@@H]5CC[C@]43C)[C@@H]2C1` [listing 3 of 3 here], the solubility entry in series [2] is “Insoluble”.
Turning to `C=CCCOC(=O)[C@@]1(C)CC[C@]2(C)CC[C@]3(C)C(=CC(=O)[C@@H]4[C@@]5(C)CC[C@H](O)C(C)(C)[C@@H]5CC[C@]43C)[C@@H]2C1`, the Ki on Acetylcholinesterase was 14.9 µM; on Cholinesterase it was greater than 100 µM. The Ratio Ki in series [1] is less than 0.15.
On to `COC(=O)[C@@]1(C)CC[C@]2(C)CC[C@]3(C)C(=CC(=O)[C@@H]4[C@@]5(C)CC[C@H](OC(=O)[C@@H](N)CC(C)C)C(C)(C)[C@@H]5CC[C@]43C)[C@@H]2C1`, for which the solubility result in series [2] is listed as “Insoluble”.
In the case of `COC(=O)[C@@]1(C)CC[C@]2(C)CC[C@]3(C)C(=CC(=O)[C@@H]4[C@@]5(C)CC[C@H](OC(=O)[C@@H]6CCCN6)C(C)(C)[C@@H]5CC[C@]43C)[C@@H]2C1`, the Ki at Acetylcholinesterase was 23.5 µM; at Cholinesterase, greater than 100 µM. The Ratio Ki in series [1] was less than 0.24.
Taken in the same sequence, the figures for `CCOC(=O)[C@@]1(C)CC[C@]2(C)CC[C@]3(C)C(=CC(=O)[C@@H]4[C@@]5(C)CC[C@H](OC(=O)[C@H](N)Cc6c[nH]c7ccccc67)C(C)(C)[C@@H]5CC[C@]43C)[C@@H]2C1` were 11.7 µM, greater than 100 µM and less than 0.12.
The matching figures for `COC(=O)[C@@]1(C)CC[C@]2(C)CC[C@]3(C)C(=CC(=O)[C@@H]4[C@@]5(C)CC[C@H](OC(=O)[C@@H](C)N)C(C)(C)[C@@H]5CC[C@]43C)[C@@H]2C1`: 17.7 µM, greater than 100 µM and less than 0.18.
Taken in the same sequence, the figures for `CC1(C)[C@@H](O)CC[C@]2(C)[C@H]3C(=O)C=C4[C@@H]5C[C@@](C)(C(=O)OC/C=C/CBr)CC[C@]5(C)CC[C@@]4(C)[C@]3(C)CC[C@@H]12` were 29.6 µM, greater than 40 µM and less than 0.74.
Turning to `COC(=O)[C@@]1(C)CC[C@]2(C)CC[C@]3(C)C(=CC(=O)[C@@H]4[C@@]5(C)CC[C@H](OC(=O)[C@@H](N)CCC(=O)O)C(C)(C)[C@@H]5CC[C@]43C)[C@@H]2C1`, the Ki at Acetylcholinesterase was 18.9 µM; on Cholinesterase, greater than 100 µM. Also, in series [1], the Ratio Ki is less than 0.19.
